In one data set the test system is Platelet. As to the kind of experiment: Induction of platelets aggregation in human platelet rich plasma at 10^-4 M after 3 mins by light transmission aggregometry analysis. Type of data set: functional, cell-free. A digest of the protocol: (§1)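 PRP from citrated whole blood (9:1) of healthy volunteers taken 2 h after an acetylsalicylic acid tablet; centrifuged 150g, 21 °C, 10 min. Pre-warmed PRP at 37 °C with test agent (10^-4 M) or vehicle; aggregation triggered with 10^-6 M ADP; shape change and aggregation followed 3 min by light transmission aggregometry.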

A short description of data set [1]: (§2) Metabolic stability in Wistar rat liver homogenates assessed as compound degradation at 50 uM after 6 hrs by HPLC analysis. The class given is ADME, tissue-based. The note with it: Wistar, liver homogenates, read-out: Drug degradation. A digest of the protocol:
(§3)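 Male Wistar rat liver washed in ice-cold saline, homogenized in 50 mM Tris-HCl pH 7.4 (4 mL/g); 2000 × g, 10 min, 4 °C supernatant stored −80 °C. Compound from 10^-2 M DMSO stock incubated at 50 μM final, 37 °C, up to 360 min; HPLC with external-standard peak areas. First-order kinetics from semilogarithmic plots; mean ± SD of three independent experiments.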

The nature of data set [2]: Half life in Wistar rat liver homogenates at 50 uM by HPLC analysis. The class given is ADME, tissue-based. In a few lines: as §3
Data set [3] is described as follows: Antiplatelet activity against human platelets assessed as inhibition of ADP-induced platelet aggregation at 10^-4 M after 3 mins by light transmission aggregometry analysis. The class given is functional. The note with it: 0.05 h. In a few lines: as §1
Data set [4] deals with Liver. As to the kind of experiment: Drug degradation in Wistar rat liver homogenates assessed as increase in guanine formation by HPLC analysis. Type of data set: ADME, tissue-based. Particulars: tissue homogenate. A digest of the protocol: (§4)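 Supernatant of male Wistar rat liver homogenate (Tris-HCl 50 mM, pH 7.4; 2000 × g) incubated at 37 °C with 50 μM compound up to 360 min. Guanine measured by RP18 HPLC, water/acetonitrile 99:1 with 0.01 M H3PO4, 0.8 mL/min, external-standard peak areas.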

A short description of data set [5]: (§5) Metabolic stability in human whole blood assessed as compound degradation after 6 hrs by HPLC analysis. Type of data set: ADME, tissue-based. The note with it: whole blood, read-out: Drug degradation. In a few lines:
(§6)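 Compound from 10^-2 M DMSO stock incubated at 50 μM final in whole blood from healthy subjects (3 mL) at 37 °C for intervals up to 360 min. Remaining parent quantified by reversed-phase HPLC, peak areas against external standards; semilogarithmic regression for first-order kinetics; mean ± SD of three independent experiments.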

Data set [6] relates to Liver. The data set is described as §2. The class given is ADME, tissue-based. The note with it: tissue homogenate, 6 h, 50 µM. A digest of the protocol: as §3
Another data set has as its system Blood. The data set is described as §5. The note with it: blood, 6 h. Type of data set: ADME, tissue-based. A digest of the protocol: as §6
The test system of data set [7] is Liver. As to the kind of experiment: Metabolic stability in Wistar rat liver homogenates assessed as increase in guanine formation by HPLC analysis. Type of data set: ADME, tissue-based. Particulars: tissue homogenate. A digest of the protocol: as §4

Structures are written as SMILES. Activity calls are given as the source filed them. The rule behind the calls is not given here.

Turning to `CCOP(=O)(CC(=O)OCCOCn1cnc2c(N)ncnc21)OCC`, the outcome in the data set on Platelet was inactive. Turning to `CC(C)C(=O)Nc1nc2c(ncn2[C@@H]2O[C@H](COC(=O)CP(=O)(O)O)[C@@H](O)[C@H]2O)c(=O)[nH]1`, in the data set with Platelet, the result was inactive. Still for that read-out and setting: for `CCOP(=O)(CC(=O)NC[C@H]1O[C@@H](n2cnc3c(N)ncnc32)[C@H](O)[C@@H]1O)OCC` the value was “inactive”; for `CCOP(=O)(CC(=O)NC[C@H]1O[C@@H](n2cnc3c(=O)[nH]cnc32)[C@H](O)[C@@H]1O)OCC`, “inactive”. Usually half-life stands for the time in which the quantity being followed falls by half. What is called inhibition is how much of the control response was suppressed. For `CCOP(=O)(CC(=O)OC[C@H]1O[C@@H](n2cnc3c(=O)[nH]c(N)nc32)[C@H](O)[C@@H]1O)OCC`, the metabolised at 6 h, 50 µM in [1] was 80%. In data set [2], this compound showed a half-life at 50 µM of 140 min. Moreover, in [3], the inhibition at 100 µM is at most 70%. The outcome with Platelet was inactive. For the same compound, the Drug degradation result with Liver [4] is on record as “Active”. Moreover, the metabolised at 6 h in data set [5] turned out to be 20%. On to `CCOP(=O)(CC(=O)OC[C@H]1O[C@@H](n2cnc3c(=O)[nH]cnc32)[C@H](O)[C@@H]1O)OCC`, for which the result with Platelet was inactive. In the case of `Nc1ncnc2c1ncn2[C@@H]1O[C@H](COC(=O)CP(=O)(O)O)[C@@H](O)[C@H]1O` [ADENOSINE PHOSPHONOACETIC ACID], the Stability result in the data set on Liver [6] and with Blood was “Stable” throughout. Moreover, in [3], the inhibition at 100 µM was at most 70%. For the same compound, in the data set on Platelet, the result was inactive. For the compound `O=C(CP(=O)(O)O)NC[C@H]1O[C@@H](n2cnc3c(=O)[nH]cnc32)[C@H](O)[C@@H]1O`, the result in the data set with Platelet was inactive. The same measure, in the same setting: for `CCOP(=O)(CC(=O)OC[C@H]1O[C@@H](n2c(SC)nc3c(N)ncnc32)[C@H](O)[C@@H]1O)OCC` the value was “inactive”.

Turning to `CCOP(=O)(CC(=O)OC[C@H](CO)O[C@H](CO)n1cnc2c(N)ncnc21)OCC`, the result in the data set on Platelet was inactive.

Take `CCOP(=O)(CC(=O)OC[C@H]1O[C@@H](n2cnc3c(=O)[nH]c(NC(=O)C(C)C)nc32)[C@H](O)[C@@H]1O)OCC`: in the data set on Platelet, the result was inactive. Regarding `Nc1nc2c(ncn2[C@@H]2O[C@H](CO)[C@@H](O)[C@H]2O)c(=O)[nH]1` [GUANOSINE], the half-life at 50 µM in data set [2] was 0.242 min. In addition, the Stability entry in the data set with Liver [7] is reported as “Unstable”. `CCOP(=O)(CC(=O)NC[C@H](CO)O[C@H](CO)n1cnc2c(N)ncnc21)OCC`: the result with Platelet was inactive. Consider `Nc1nc2c(ncn2[C@@H]2O[C@H](COC(=O)CP(=O)(O)O)[C@@H](O)[C@H]2O)c(=O)[nH]1`, for which, in the data set with Platelet, the outcome was inactive. Same read-out and setting: with `CCOP(=O)(CC(=O)OC[C@H]1O[C@@H](n2cnc3c(N)ncnc32)[C@H](O)[C@@H]1O)OCC` the entry was “inactive”; with `Nc1ncnc2c1ncn2[C@@H]1O[C@H](CNC(=O)CP(=O)(O)O)[C@@H](O)[C@H]1O`, “inactive”.

With `CCOP(=O)(O)CC(=O)OCCOCn1cnc2c(N)ncnc21`, the Stability entry in the data set on Liver [6] and in the data set on Blood was “Stable” each time. For the same compound, the inhibition at 100 µM in [3] is at most 70%. Further, the result with Platelet was inactive.

These data come from ChEMBL document CHEMBL2040843, “Synthesis and in vitro stability of nucleoside 5'-phosphonate derivatives” (Eur J Med Chem, 2012).
